Test results from ChEMBL document CHEMBL1212938, “Inhibition of mycobacterial replication by pyrimidines possessing various C-5 functionalities and related 2'-deoxynucleoside analogues using in vitro and in vivo models” (J Med Chem, 2010).
In brackets after ≈: the same amount, converted by molar mass.

Legend:
[1] = system: Mycobacterium tuberculosis; assay: Antitubercular activity against Mycobacterium bovis BCG after 6 days by microplate alamar blue assay; type: functional; conditions: variant bovis BCG, 144 h
Outline: (§1)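 MABA run in 7H9GC medium, with drug diluted from DMSO stocks made at 100× the highest final concentration. Final levels were 100, 50, 10, 5, 2.5 and 1 μg/mL in triplicate, and the experiment was done three times. Inoculum was 2.5 × 10⁵ CFU/mL final. Alamar Blue plus Tween-80 was added once bacteria-only control wells turned pink, from day 6 on, and plates were read visually and by fluorescence after 24 h. Visual MIC is the lowest concentration preventing the blue-to-pink change. Mean percent inhibition was taken relative to bacteria-only and medium-only wells.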

[2] = system: Mycobacterium tuberculosis; assay: Antitubercular activity against Mycobacterium bovis BCG at 50 ug/ml after 6 days by microplate alamar blue assay; type: functional; conditions: variant bovis BCG, 144 h; outline: as §1
[3] = system: Mycobacterium tuberculosis; assay: Antitubercular activity against Mycobacterium bovis BCG at 10 ug/ml after 6 days by microplate alamar blue assay; type: functional; conditions: variant bovis BCG, 144 h; outline: as §1
[4] = system: Mycobacterium tuberculosis; assay: Antitubercular activity against Mycobacterium bovis BCG at 1 to 5 ug/ml after 6 days by microplate alamar blue assay; type: functional, variant bovis BCG; outline: as §1
[5] = system: Mycobacterium tuberculosis; assay: Antitubercular activity against Mycobacterium bovis BCG at 100 ug/ml after 6 days by microplate alamar blue assay; type: functional; conditions: variant bovis BCG, 144 h; outline: as §1
[6] = system: Mycobacterium tuberculosis; assay: Antitubercular activity against Mycobacterium bovis BCG at 5 ug/ml after 6 days by microplate alamar blue assay; type: functional; conditions: variant bovis BCG, 144 h; outline: as §1
[7] = system: Mycobacterium tuberculosis; assay: Antitubercular activity against Mycobacterium bovis BCG at 1 ug/ml after 6 days by microplate alamar blue assay; type: functional; conditions: variant bovis BCG, 144 h; outline: as §1
[8] = system: Mycobacterium tuberculosis; assay: Antitubercular activity against Mycobacterium bovis BCG at 0.5 to 1 ug/ml after 6 days by microplate alamar blue assay; type: functional, variant bovis BCG; outline: as §1

Row | Compound | MIC50 [1] [µg/mL] | inhibition at 50 µg/mL [2] [%] | inhibition at 10 µg/mL [3] [%] | inhibition (INH) [4] [%] | inhibition at 100 µg/mL [5] [%] | inhibition at 5 µg/mL [6] [%] | inhibition at 1 µg/mL [7] [%] | inhibition (INH) [8] [%]
1 | CCCCCc1ccc(C#Cc2c[nH]c(=O)[nH]c2=O)cc1 | 1 (≈ 3.54 µM) | 60 | 60 | 50 | 90 | – | – | –
2 | N[C@@H]1CONC1=O [CYCLOSERINE] | 5 (≈ 49 µM) | – | 71 | – | – | 50 | – | –
3 | Nc1nc(=O)n([C@H]2C[C@H](O)[C@@H](CO)O2)cc1C#Cc1ccccn1 | 1 (≈ 3.05 µM) | 90 | 80 | 50 | 90 | – | – | –
4 | O=c1[nH]cc(C#Cc2ccccn2)c(=O)[nH]1 | < 5 | 75 | 75 | – | 90 | 60 | – | –
5 | CCCc1ccc(C#Cc2c[nH]c(=O)[nH]c2=O)cc1 | 1 (≈ 3.93 µM) | 70 | 70 | 50 | 100 | – | – | –
6 | NNC(=O)c1ccncc1 [ISONIAZID] | < 1 | – | – | – | – | – | 100 | –
7 | O=c1[nH]c(=O)n([C@H]2C[C@H](O)[C@@H](CO)O2)cc1C#Cc1ccccn1 | 1 (≈ 3.04 µM) | 90 | 80 | 50 | 50 | – | – | –
8 | CO[C@H]1/C=C/O[C@@]2(C)Oc3c(C)c(O)c4c(O)c(c(/C=N/N5CCN(C)CC5)c(O)c4c3C2=O)NC(=O)/C(C)=C\C=C\[C@H](C)[C@H](O)[C@@H](C)[C@@H](O)[C@@H](C)[C@H](OC(C)=O)[C@@H]1C [RIFAMPIN] | < 1 | – | – | – | – | – | 100 | –
9 | C(C#Cc1ccccn1)#Cc1ccccn1 | < 0.5 | 100 | 100 | – | 100 | – | – | 80
10 | CCCCCc1cc2c[nH]c(=O)nc2o1 | 100 (≈ 485 µM) | – | – | – | – | – | – | –
11 | O=c1[nH]cc(C#Cc2ccccc2)c(=O)[nH]1 | ≥ 10 | 90 | 40 | – | 90 | – | – | –
12 | CCCc1cc2c[nH]c(=O)nc2o1 | 10 (≈ 56.1 µM) | 50 | 50 | – | 90 | – | – | –
